Experimental data taken from ChEMBL document CHEMBL4321838, “Drug Design Targeting T-Cell Factor-Driven Epithelial-Mesenchymal Transition as a Therapeutic Strategy for Colorectal Cancer” (J Med Chem, 2019).
Converted amounts (≈) assume the structure as drawn. The source made the active and inactive calls.

Key:
[1] = test system: SW-620; assay: Anticlonogenic activity against human SW620 cells assessed as loss of cancer stem cell stemness by measuring inhibition of colony formation at 10 uM incubated for 24 hrs followed by replating and measured after 7 days by clonogenic assay; format: functional, cell-based
[2] = test system: SW-620; assay: Antiinvasive activity in human SW620 organoids transduced with NucLight-Red virus assessed as inhibition of cell invasion at 10 uM incubated for 72 hrs and measured after 72 hrs by matrigel based fluorescence analysis; format: functional
In short: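 NucLight-Red-labelled SW620 organoids treated 72 h at 10 μM in 0.1% DMSO, then dissociated. 5,000 live cells per well seeded in 50% Matrigel in the upper chamber of a migration plate, 0.5% FBS above and 20% FBS below. Invading cells tracked by bottom-side fluorescence over days, six replicates per condition.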

[3] = target: T1, DNA topoisomerase 2-alpha (Homo sapiens, UniProt P11388); assay: Inhibition of human topoisomerase 2alpha mediated decatenation at 30 uM using kDNA as susbtrate preincubated for 20 mins followed by substrate and ATP addition and measured after 1 hr by ethidium bromide staining based gel electrophoresis method relative to control
T1 sequence (P11388 whole entry): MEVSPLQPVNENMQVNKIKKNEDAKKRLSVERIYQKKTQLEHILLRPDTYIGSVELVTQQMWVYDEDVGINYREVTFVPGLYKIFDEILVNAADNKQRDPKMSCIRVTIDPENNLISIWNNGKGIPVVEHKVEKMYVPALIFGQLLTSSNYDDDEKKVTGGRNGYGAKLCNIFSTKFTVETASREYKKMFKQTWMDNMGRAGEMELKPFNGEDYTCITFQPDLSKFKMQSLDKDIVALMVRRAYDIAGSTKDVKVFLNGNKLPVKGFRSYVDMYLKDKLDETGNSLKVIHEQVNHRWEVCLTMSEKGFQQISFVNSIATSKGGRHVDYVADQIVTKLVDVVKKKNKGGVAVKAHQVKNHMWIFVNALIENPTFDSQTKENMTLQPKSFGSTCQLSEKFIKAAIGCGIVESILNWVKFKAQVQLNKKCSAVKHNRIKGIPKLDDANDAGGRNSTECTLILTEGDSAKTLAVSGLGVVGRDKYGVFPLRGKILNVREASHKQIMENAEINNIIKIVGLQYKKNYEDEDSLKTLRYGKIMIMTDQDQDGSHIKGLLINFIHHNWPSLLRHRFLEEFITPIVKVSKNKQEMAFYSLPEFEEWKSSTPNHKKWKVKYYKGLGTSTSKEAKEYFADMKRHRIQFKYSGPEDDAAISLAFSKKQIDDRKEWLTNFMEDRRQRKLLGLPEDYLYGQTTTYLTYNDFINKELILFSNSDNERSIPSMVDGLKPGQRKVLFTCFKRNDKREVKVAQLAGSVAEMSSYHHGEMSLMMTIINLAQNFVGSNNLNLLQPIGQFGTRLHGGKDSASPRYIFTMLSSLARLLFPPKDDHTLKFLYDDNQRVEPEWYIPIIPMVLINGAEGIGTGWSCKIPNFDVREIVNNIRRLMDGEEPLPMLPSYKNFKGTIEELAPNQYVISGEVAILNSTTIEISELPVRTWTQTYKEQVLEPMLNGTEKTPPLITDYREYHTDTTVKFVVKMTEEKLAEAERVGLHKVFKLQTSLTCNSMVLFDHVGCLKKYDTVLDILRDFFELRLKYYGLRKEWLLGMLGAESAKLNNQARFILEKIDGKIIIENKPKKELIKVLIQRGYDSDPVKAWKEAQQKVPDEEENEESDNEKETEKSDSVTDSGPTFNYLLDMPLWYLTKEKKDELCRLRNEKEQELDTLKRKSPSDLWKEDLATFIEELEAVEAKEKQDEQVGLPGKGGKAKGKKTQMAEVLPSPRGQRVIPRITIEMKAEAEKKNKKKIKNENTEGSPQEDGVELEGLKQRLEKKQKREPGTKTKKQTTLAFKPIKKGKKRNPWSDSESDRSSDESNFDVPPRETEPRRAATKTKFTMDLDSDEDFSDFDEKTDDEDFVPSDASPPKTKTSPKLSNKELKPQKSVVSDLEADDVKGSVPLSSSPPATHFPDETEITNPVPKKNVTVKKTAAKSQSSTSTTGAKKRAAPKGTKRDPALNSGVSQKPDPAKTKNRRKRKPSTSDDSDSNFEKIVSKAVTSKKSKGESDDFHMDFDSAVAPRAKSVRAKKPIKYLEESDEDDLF
In short: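 Human TOP2A (3 U) preincubated 20 min at 37 °C with compound at 30 μM in 1.2% DMSO. Reaction started with 2 mM ATP and 35 ng kDNA and run 1 h at 37 °C. Products resolved on 0.8% agarose in TBE with 0.2 μg/mL ethidium bromide; decatenated bands compared with vehicle.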

[4] = target: T1, DNA topoisomerase 2-alpha; assay: Inhibition of topoisomerase 2alpha dependent TCF transcription in human SW620 organoids transduced with TOPflash luminescent reporter after 72 hrs by luciferase based TOPFlash reporter gene assay
In short: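 SW620 cells stably carrying pCDH-TOPflash-luc grown as organoids: 5,000 cells per U-bottom well in phenol red-free RPMI with 5% FBS and 2% Matrigel, 72 h. Inhibitor then applied 72 h. One-Glo luciferase and CellTiter-Glo 3D added 1:1. Luciferase signal normalised to viability, then to DMSO controls.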

[5] = test system: SW-620; assay: Cytotoxicity against human SW620 organoids assessed as cell death with loss of membrane integrity after 72 hrs by CellTox Green assay; format: functional, cell-based; settings: SW-620, 72 h
In short: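 SW620 tumor organoids exposed 72 h to inhibitor over 0–40 μM together with CellTox Green Express (0.5X). Whole-well mean fluorescence imaged (ex 488, em 500–550 nm). Normalised to lysis buffer as 0% viability and 0.4% DMSO as 100% viability.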

[6] = target: T1, DNA topoisomerase 2-alpha; assay: Inhibition of topoisomerase 2alpha in human SW620 organoids transfected with VimPro-GFP reporter assessed as reversion of epithelial-mesenchymal transition by measuring reduction in vimentin expression up to 40 uM after 72 hrs by Hoechst 33342 staining based GFP reporter gene assay
In short: (§1)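 SW620 cells stably carrying VimPro-GFP or EcadPro-mCherry (puromycin selected) grown as organoids and dosed 72 h. Stained with 16 μM Hoechst 33342 for 1 h and imaged as 15 z-layers, 26.5 μm apart. Nuclei segmented and GFP- or mCherry-positive cells counted above background thresholds. Percent positive cells normalised to DMSO.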

[7] = target: T1, DNA topoisomerase 2-alpha; assay: Inhibition of topoisomerase 2alpha in human SW620 organoids transfected with EcadPro-RFP reporter assessed as reversion of epithelial-mesenchymal transition by measuring increase in E-cadherin expression up to 40 uM after 72 hrs by Hoechst 33342 staining based mCherryRFP reporter gene assay; in short: as §1
[8] = test system: SW-620; assay: Induction of apoptosis in human SW620 organoids assessed as increase in cleaved caspase 3/7 level at 40 uM after 72 hrs by caspase-glo 3/7 luminescence assay relative to control; format: functional
In short: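 SW620 cells, 2,000 per well in 384-well ultra-low attachment plates with 2% Matrigel, grown 72 h into organoids, then dosed 72 h. Caspase-Glo 3/7 reagent added 1:1 and shaken 30 min; luminescence read. Staurosporine served as positive control and 0.4% DMSO as negative control.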

[9] = Aqueous solubility of compound in PBS at 1 mg after 18 hrs by UV based analysis; format: physicochemical
In short: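 Undissolved material removed by centrifugation at 5,000g for 45 min. UV absorption compared with a fully saturated 1-propanol solution; solubility derived by linear regression.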

[10] = Half life in CD-1 mouse microsomes measured up to 1 hr by LC-MS analysis; format: ADME, Microsome
In short: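 Female CD-1 mouse liver microsomes (0.5 mg/mL), substrate 1 μg/mL and 1.5 mM NADPH in 0.1 M phosphate buffer pH 7.4 at 37 °C. Samples taken from 0 to 60 min and quenched with an equal volume of acetonitrile. Parent compound remaining measured by LC-MS/MS without internal standard.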

[11] = Cmax in CD-1 mouse at 50 mg/kg, ip by LC-MS/MS analysis; format: ADME, organism-based; parameters: dose 50 mg/kg, route intraperitoneal; settings: in vivo
In short: (§2)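 Female CD-1 mice, single IP injection at 50 mg/kg in 100% DMSO. Sampling from 0.25 to 24 h, three mice per time point (21 per compound). Heparinised blood was spun to plasma, mixed 1:1 with acidified acetonitrile (0.1% formic acid or 0.1% TFA depending on compound), centrifuged, then measured by LC-MS/MS.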

[12] = Tmax in CD-1 mouse at 50 mg/kg, ip by LC-MS/MS analysis; format: ADME, organism-based; settings: in vivo; in short: as §2
[13] = test system: Mus musculus; assay: Apparent volume of drug distribution in CD-1 mouse at 50 mg/kg, ip by LC-MS/MS analysis; format: ADME, organism-based; settings: in vivo; in short: as §2
[14] = AUC(0 to t) in CD-1 mouse at 50 mg/kg, ip by LC-MS/MS analysis; format: ADME, organism-based; settings: in vivo; in short: as §2
[15] = Clearance in CD-1 mouse at 50 mg/kg, ip by LC-MS/MS analysis; format: ADME, organism-based; settings: in vivo; in short: as §2
[16] = Half life of terminal disposition phase in CD-1 mouse at 50 mg/kg, ip by LC-MS/MS analysis; format: ADME, organism-based; settings: in vivo, read-out: t1/2lambda (converted); in short: as §2
[17] = test system: SW-620; assay: Induction of early stage cell death in human SW620 organoids transfected with EcadPro-RFP reporter assessed as loss of RFP reporter activity at 40 uM at after 72 hrs by Hoechst 33342 staining based mCherryRFP reporter gene assay; settings: sw-620, 72 h
[18] = Metabolic stability in CD-1 mouse inactive microsomes incubated for 1 hr by LC-MS/MS analysis; format: ADME, Microsome
[19] = Metabolic stability in CD-1 mouse active microsomes assessed as CYP450-mediated oxidative phase 1 metabolite formation measured up to 60 mins by LC-MS/MS analysis; format: ADME; settings: 1 h
[20] = Drug metabolism in CD-1 mouse active microsomes assessed as CYP450-mediated oxidative phase 1 metabolite formation by LC-MS/MS analysis
[21] = test system: SW-620; assay: Cytotoxicity against human SW620 organoids assessed as growth inhibition at 10 uM after 72 hrs by brightfield imaging of organoid volume

- inhibition [3]: 90%
- IC50 [4]: 0.7 µM
- inhibition [6]: Active
- inhibition [7]: Active
- solubility thermodynamic at 18 h [9]: 1520 µg/mL (≈ 3.69 mM)
- t1/2 [10]: 8.53 min
- Cmax [11]: 10900 ng/mL
- Tmax [12]: 15 min
- Vz [13]: 34 L/kg
- AUC(0-t) [14]: 13000 ng·h/mL
- CL/F [15]: 62.2 mL/min/kg
- half-life [16]: 379 min
- Stability [18]: Stable
- Drug metabolism [19]: Metabolite_Detected
- Drug metabolism [20]: Metabolite_Notdetected
Structure (SMILES): O=C(CCN1CCOCC1)Nc1ccc2c(-c3cc(F)ccc3O)ccnc2c1O
- inhibition [1]: Active
- inhibition [2]: Active
- EC50 [5]: 16 µM
- fold change (FC) [8]: 9
- Activity [17]: Active
- growth inhibition (GI) [21]: Active
